Measurements published in ChEMBL document CHEMBL2406982, “Structure-activity relationships of new cyanothiophene inhibitors of the essential peptidoglycan biosynthesis enzyme MurF” (Eur J Med Chem, 2013).
Values after ≈ are worked out from the molar mass of the structure shown. Active and inactive are the calls of the source. The calls are words filed in the database; no cut-off is given here.

Experiments:
Escherichia coli [1] = test: Antimicrobial activity against Escherichia coli AB734 by broth microdilution method; type: functional, organism-based
In short: (§1)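 Broth microdilution MIC per CLSI guidelines in Mueller-Hinton broth. E. coli 1411 and AB734 were also tested with added polymyxin B nonapeptide to permeabilise the outer membrane.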

Streptococcus pneumoniae = test: Antimicrobial activity against Streptococcus pneumoniae R6 by broth microdilution method; type: functional
In short: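 MIC by CLSI broth microdilution in Mueller-Hinton broth supplemented with 5% (v/v) lysed horse blood.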

Staphylococcus aureus [2] = test: Antimicrobial activity against Staphylococcus aureus SH1000 by broth microdilution method; type: functional, organism-based
In short: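 MIC by broth microdilution in Mueller-Hinton broth following CLSI guidelines.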

Escherichia coli [3] = test: Inhibition of Escherichia coli MurF using D-Ala-D-Ala/UMtri-mDAP as substrate assessed as residual activity at 100 uM after 15 mins by Malachite green method
In short: (§2)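 Purified E. coli MurF in 50 mM Hepes pH 8.0, 50 mM MgCl2, 0.005% Triton X-114, with D-Ala-D-Ala, UMtri-mDAP and ATP. Compound was added in DMSO (final 5% v/v). Mixtures were incubated 15 min at 37 °C, quenched with Biomol reagent, and absorbance was read at 650 nm after 5 min. Runs were in duplicate. Residual activity was taken versus DMSO-only controls. IC50 came from residual activity at seven concentrations.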

Staphylococcus aureus [4] = test: Inhibition of Staphylococcus aureus MurF using D-Ala-D-Ala/UMtri-L-Lys as substrate assessed as residual activity at 100 uM after 15 mins by Malachite green method
In short: (§3)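 S. aureus MurF, purified, assayed in 50 mM Hepes pH 8.0 with 20 mM MgCl2 and 0.005% Triton X-114, with D-Ala-D-Ala, UMtri-L-Lys and ATP. Compound was in DMSO (5% v/v final). After 15 min at 37 °C, Biomol reagent was added and A650 was read 5 min later. Duplicates were run. Residual activity was relative to 5% DMSO controls. IC50 was read as 50% residual activity across seven concentrations.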

Escherichia coli [5] = test: Antimicrobial activity against Escherichia coli 1411 by broth microdilution method; type: functional, organism-based; in short: as §1
[6] = Inhibition of Streptococcus pneumoniae MurF using D-Ala-D-Ala/UMtri-L-Lys as substrate after 15 mins by Malachite green method
In short: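 Purified S. pneumoniae MurF in 50 mM Hepes pH 8.0, 50 mM MgCl2, 0.005% Triton X-114, with D-Ala-D-Ala, UMtri-L-Lys and ATP. Compound was added in DMSO (5% v/v final). Reactions ran 15 min at 37 °C, were stopped with Biomol malachite green reagent, and A650 was measured after 5 min. Runs were in duplicate. Residual activity was versus DMSO controls. IC50 was from seven concentrations.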

[7] = Inhibition of Staphylococcus aureus MurF using D-Ala-D-Ala/UMtri-L-Lys as substrate after 15 mins by Malachite green method; in short: as §3
[8] = Inhibition of Escherichia coli MurF using D-Ala-D-Ala/UMtri-mDAP as substrate after 15 mins by Malachite green method; in short: as §2

MIC (Streptococcus pneumoniae) | Activity (Escherichia coli [3]) | Activity (Staphylococcus aureus [4]) | IC50 [6] | IC50 [7] | IC50 [8] | Structure (SMILES) | Activity (Escherichia coli [1]) | Activity (Staphylococcus aureus [2]) | Activity (Escherichia coli [5])
64 µg/mL (≈ 124 µM) | 104% | 101% | 10.5 µM | – | – | N#Cc1c(NC(=O)c2cc(S(=O)(=O)N3CCC(O)CC3)c(Cl)cc2Cl)sc2c1CCCC2 | inactive | inactive | inactive
> 128 µg/mL | – | – | 0.64 µM | 80 µM | 109 µM | N#Cc1c(NC(=O)c2cc(S(=O)(=O)N3CCOCC3)c(Cl)cc2Cl)sc2c1CCN(Cc1ccccc1)C2 | inactive | inactive | inactive
> 128 µg/mL | 58% | – | 1.92 µM | 92 µM | – | N#Cc1ccc(CN2CCc3c(sc(NC(=O)c4cc(S(=O)(=O)N5CCOCC5)c(Cl)cc4Cl)c3C#N)C2)c(F)c1 | inactive | inactive | inactive
64 µg/mL (≈ 118 µM) | 102% | 96% | 17.9 µM | – | – | N#Cc1c(NC(=O)c2cc(S(=O)(=O)N3CCC(C(=O)O)CC3)c(Cl)cc2Cl)sc2c1CCCC2 | inactive | inactive | inactive
> 128 µg/mL | – | – | 1.17 µM | 90 µM | 99 µM | N#Cc1cccc(CN2CCc3c(sc(NC(=O)c4cc(S(=O)(=O)N5CCOCC5)c(Cl)cc4Cl)c3C#N)C2)c1 | inactive | inactive | inactive
32 µg/mL (≈ 51.3 µM) | 81% | 79% | 2.75 µM | – | – | N#Cc1c(NC(=O)c2cc(S(=O)(=O)N3CCOCC3)c(Cl)cc2Cl)sc2c1CCN(Cc1cc(O)ccc1O)C2 | inactive | inactive | inactive
> 128 µg/mL | 68% | 84% | 0.18 µM | – | – | N#Cc1c(NC(=O)c2cc(S(=O)(=O)N3CCOCC3)c(Cl)cc2Cl)sc2c1CCN(Cc1ccc(O)cc1)C2 | inactive | inactive | inactive
> 128 µg/mL | – | 64% | 4.15 µM | – | 98 µM | COc1cc(CN2CCc3c(sc(NC(=O)c4cc(S(=O)(=O)N5CCOCC5)c(Cl)cc4Cl)c3C#N)C2)ccc1O | inactive | inactive | inactive
– | 94% | 93% | 131 µM | – | – | CCOC(=O)C1CCCN(S(=O)(=O)c2cc(C(=O)Nc3sc4c(c3C#N)CCCC4)c(Cl)cc2Cl)C1 (stereo unspecified) | inactive | inactive | inactive
> 128 µg/mL | – | – | 0.72 µM | 88 µM | 59 µM | COC(=O)c1ccc(CN2CCc3c(sc(NC(=O)c4cc(S(=O)(=O)N5CCOCC5)c(Cl)cc4Cl)c3C#N)C2)cc1 | inactive | inactive | inactive
> 128 µg/mL | 78% | 64% | 0.43 µM | – | – | N#Cc1c(NC(=O)c2cc(S(=O)(=O)N3CCOCC3)c(Cl)cc2Cl)sc2c1CCN(Cc1ccc(O)c(O)c1)C2 | inactive | inactive | inactive
> 128 µg/mL | 63% | 64% | 0.46 µM | – | – | N#Cc1c(NC(=O)c2cc(S(=O)(=O)N3CCOCC3)c(Cl)cc2Cl)sc2c1CCN(CC1CCCCC1)C2 | inactive | inactive | inactive
> 128 µg/mL | – | – | 2.55 µM | 118 µM | 67 µM | N#Cc1c(NC(=O)c2cc(S(=O)(=O)N3CCOCC3)c(Cl)cc2Cl)sc2c1CCN(Cc1cccc(C(=O)O)c1)C2 | inactive | inactive | inactive
> 128 µg/mL | 93% | 107% | 27 µM | – | – | N#Cc1c(NC(=O)c2cc(S(=O)(=O)N3CCOCC3)c(Cl)cc2Cl)sc2c1CCN(C(=O)c1ccccc1)C2 | inactive | inactive | inactive
> 128 µg/mL | – | – | 1.36 µM | 80 µM | 62 µM | N#Cc1ccc(CN2CCc3c(sc(NC(=O)c4cc(S(=O)(=O)N5CCOCC5)c(Cl)cc4Cl)c3C#N)C2)cc1 | inactive | inactive | inactive
128 µg/mL (≈ 201 µM) | – | – | 1.09 µM | 94 µM | 101 µM | N#Cc1c(NC(=O)c2cc(S(=O)(=O)N3CCOCC3)c(Cl)cc2Cl)sc2c1CCN(Cc1ccc([N+](=O)[O-])cc1)C2 | inactive | inactive | inactive
> 128 µg/mL | – | – | 3.03 µM | 89 µM | 88 µM | CC(=O)Oc1ccc(CN2CCc3c(sc(NC(=O)c4cc(S(=O)(=O)N5CCOCC5)c(Cl)cc4Cl)c3C#N)C2)cc1OC(C)=O | inactive | inactive | inactive
> 128 µg/mL | – | – | 0.6 µM | 115 µM | 77 µM | COc1ccc(CN2CCc3c(sc(NC(=O)c4cc(S(=O)(=O)N5CCOCC5)c(Cl)cc4Cl)c3C#N)C2)cc1O | inactive | inactive | inactive
16 µg/mL (≈ 26.3 µM) | – | – | 0.42 µM | 91 µM | 81 µM | N#Cc1c(NC(=O)c2cc(S(=O)(=O)N3CCOCC3)c(Cl)cc2Cl)sc2c1CCN(Cc1cccc(O)c1)C2 | inactive | inactive | inactive
> 128 µg/mL | 102% | 103% | 3.37 µM | – | – | N#Cc1c(NC(=O)c2cc(S(=O)(=O)N3CCC(=O)CC3)c(Cl)cc2Cl)sc2c1CCCC2 | inactive | inactive | inactive
128 µg/mL | 94% | 81% | 47 µM | – | – | Cl.N#Cc1c(NC(=O)c2cc(S(=O)(=O)N3CCOCC3)c(Cl)cc2Cl)sc2c1CCNC2 | inactive | inactive | inactive
> 128 µg/mL | 93% | 84% | 0.6 µM | – | – | N#Cc1c(NC(=O)c2cc(S(=O)(=O)N3CCOCC3)c(Cl)cc2Cl)sc2c1CCN(CCC1CCNCC1)C2.O=C(O)C(F)(F)F | inactive | inactive | inactive
128 µg/mL (≈ 213 µM) | 88% | 78% | 19 µM | – | – | CC(C)(C)OC(=O)N1CCc2c(sc(NC(=O)c3cc(S(=O)(=O)N4CCOCC4)c(Cl)cc3Cl)c2C#N)C1 | inactive | inactive | inactive
> 128 µg/mL | 91% | 103% | 0.12 µM | – | – | CC(=O)Oc1ccc(C2CCc3c(sc(NC(=O)c4cc(S(=O)(=O)N5CCOCC5)c(Cl)cc4Cl)c3C#N)C2)cc1 (stereo unspecified) | inactive | inactive | inactive
> 128 µg/mL | 100% | 102% | 50 µM | – | – | N#Cc1c(NC(=O)c2cc(S(=O)(=O)N3CCCC(C(=O)O)C3)c(Cl)cc2Cl)sc2c1CCCC2 (stereo unspecified) | inactive | inactive | inactive
> 128 µg/mL | 107% | 103% | 3.75 µM | – | – | CC1CCCCN1S(=O)(=O)c1cc(C(=O)Nc2sc3c(c2C#N)CCCC3)c(Cl)cc1Cl (stereo unspecified) | inactive | inactive | inactive
> 128 µg/mL | 90% | 85% | 0.17 µM | – | – | COc1ccc(C2CCc3c(sc(NC(=O)c4cc(S(=O)(=O)N5CCOCC5)c(Cl)cc4Cl)c3C#N)C2)cc1 (stereo unspecified) | inactive | inactive | inactive
– | – | – | – | – | – | CC(C)(C)OC(=O)N1CCC(CCN2CCc3c(sc(NC(=O)c4cc(S(=O)(=O)N5CCOCC5)c(Cl)cc4Cl)c3C#N)C2)CC1 | inactive | inactive | inactive
